Laboratory results taken from ChEMBL document CHEMBL4334446, “Evaluating the effects of fluorine on biological properties and metabolic stability of some antitubulin 3-substituted 7-phenyl-pyrroloquinolinones” (Eur J Med Chem, 2019).
One block for each compound: values may come before it. Activity calls are given as the source filed them. The calls are words filed in the database; no cut-off is given here.

What was measured:
HeLa [1] = experiment: Induction of cell cycle arrest in human HeLa cells assessed as accumulation at M phase by measuring p-histone H3 level at 50 to 100 nM incubated for 24 hrs by PI staining based flow cytometric analysis; assay type: functional
A-375 [2] = experiment: Growth inhibition of human A375 cells incubated for 72 hrs by MTT assay; assay type: functional; details: A-375, 72 h
A2058 = experiment: Growth inhibition of human A2058 cells incubated for 72 hrs by MTT assay; assay type: functional; details: A2058, 72 h
HT-29 = experiment: Growth inhibition of human HT-29 cells incubated for 72 hrs by MTT assay; assay type: functional; details: HT-29, 72 h
[3] = Growth inhibition of multidrug-resistant human CEM/VBL100 cells incubated for 72 hrs by MTT assay; assay type: functional; details: CEM/VBL100, 72 h
How it was run: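 Leukemia lines were grown in RPMI-1640; the CEM^Vbl-100 medium also contained 100 ng/mL vinblastine. Cells were seeded at 8 × 10³ per well and left 18 h at 37 °C, 5% CO2. Medium was then replaced with fresh medium holding graded compound concentrations (DMSO stocks), in triplicate, for 72 h. Viability was read by MTT, and GI50 = concentration inhibiting proliferation 50%.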

A-375 [4] = experiment: Induction of cell cycle arrest in human A375 cells assessed as accumulation of cells at G2/M phase at 50 to 100 nM incubated for 24 hrs by PI staining based flow cytometric analysis; assay type: functional
How it was run: (§1)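 A375 and A2058 melanoma cells were treated 24 h. Cells were fixed in ice-cold 70% ethanol, then given lysis buffer with RNase A and 0.1% Triton X-100 and stained with PI. Phase distribution came from flow cytometric DNA histograms. Mean ± SEM of two independent experiments.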

A-375 [5] = experiment: Induction of cell cycle arrest in human A375 cells assessed as reduction in cell population at S phase at 50 to 100 nM incubated for 24 hrs by PI staining based flow cytometric analysis; assay type: functional; how it was run: as §1
HeLa [6] = experiment: Cell cycle arrest in human HeLa cells assessed as proportion of mitotic cells at 100 nM incubated for 24 hrs by PI staining based flow cytometry (reference value: 1.5%); assay type: functional
HeLa [7] = experiment: Increase in cyclin B1 protein expression level in human HeLa cells incubated for 24 to 48 hrs by western blot analysis; assay type: functional, cell-based
How it was run: (§2)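 HeLa cells were exposed for set times, including 24 and 48 h, then washed in cold PBS and lysed on ice for 30 min. Lysates were cleared at 15000 × g at 4 °C. 10 µg protein was run by SDS-PAGE and transferred to PVDF. Blots were probed 2 h at room temperature with primary antibodies, then peroxidase secondary antibodies, and detected by ECL. Membranes were reprobed for actin as loading control.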

HeLa [8] = experiment: Cell cycle arrest in human HeLa cells assessed as decrease in cdc25c protein expression level at 50 to 100 nM incubated for 24 hrs by western blot analysis; assay type: functional, cell-based; how it was run: as §2
HeLa [9] = experiment: Induction of mitochondrial membrane depolarization in human HeLa cells at 10 to 100 nM measured at early apoptotic stage of cells by JC1 staining based flow cytometric analysis; assay type: functional, cell-based; details: TDE = time-dependent effect
How it was run: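 HeLa cells were treated 6, 12, 24 and 48 h with 10–100 nM. Cells were stained with JC-1, and the fraction with low mitochondrial potential was measured by flow cytometry. Mean ± SEM of three independent experiments.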

HeLa [10] = experiment: Induction of apoptosis in human HeLa cells assessed as decrease in Bcl2 protein expression at 10 to 100 nM incubated for 24 hrs by western blot analysis; assay type: functional, cell-based; how it was run: as §2
HeLa [11] = experiment: Induction of apoptosis in human HeLa cells assessed as increase in H2AX expression at 50 to 100 nM incubated upto 48 hrs by western blot analysis; assay type: functional, cell-based; how it was run: as §2
B16-BL6 [12] = experiment: Growth inhibition of mouse B16-BL6 cells incubated for 72 hrs by MTT assay; assay type: functional; details: B16-BL6, 72 h
B16-BL6 [13] = experiment: Antitumour activity against mouse B16-BL6 cells allografted in C57BL/6 mouse assessed as reduction in tumor mass at 7.5 mg/kg, ip administrated every other day relative to control; assay type: functional
How it was run: (§3)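 Male C57BL/6 mice (six weeks old) got 2.5×10^5 BL6-B16 murine melanoma cells s.c. in the dorsolateral flank, in PBS. Once tumors were measurable (about 100 mm³), mice were randomized and given drug i.p. every other day in 50 µL DMSO. Vehicle (DMSO) group served as control. Tumor volume = (D × d²)/2; tumor weight taken at end. 5 animals per group, mean ± SEM.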

B16-BL6 [14] = experiment: Antitumour activity against mouse B16-BL6 cells allografted in C57BL/6 mouse assessed as reduction in tumor mass at 3 mg/kg, ip administrated every other day relative to control; assay type: functional; how it was run: as §3
[15] = Metabolic stability in human liver microsomes assessed as retention time of 7-phenyl-3H-pyrrolo[3,2-f]quinolin-9(6H)-one metabolite at 10 uM incubated for 60 mins in presence of NADPH by HPLC analysis; assay type: ADME, Microsome; details: 1 h
How it was run: (§4)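 Compound (10 µM) was incubated with pooled mixed-gender HLMs (0.5 mg protein/mL), 1 mM NADPH and 0.1 M KH2PO4 pH 7.4 for 60 min at 37 °C, aerobic. The reaction was started with microsomes and stopped with ice-cold acetonitrile; controls lacked NADPH. The supernatant went to C8 HPLC with fluorescence detection (ex 344, em 493 nm). Collected peaks were analyzed by ESI+ mass spectrometry.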

[16] = Metabolic stability in human liver microsomes at 10 uM incubated for 60 mins in absence of NADPH by HPLC analysis; assay type: ADME, Microsome; details: 1 h
How it was run: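 Compound at 10 μM final was incubated at 37 °C with pooled mixed-gender HLMs (1 mg/mL) in 0.1 M KH₂PO₄ pH 7.4, NADPH omitted, for 0 or 60 min. Reaction was started by adding microsomes after 3-min equilibration and stopped with ice-cold acetonitrile. Supernatant was analysed by HPLC-fluorescence. Percent remaining at 60 min is relative to 0 min; mean ± SD, n = 3.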

[17] = Metabolic stability in NADPH-supplemented human liver microsomes assessed as parent compound remaining at 37 degC incubated for 30 mins; assay type: ADME, Microsome; details: read-out: Stability
How it was run: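 Compound (10 µM) was incubated at 37 °C with 0.5 mg/mL pooled HLMs and 1 mM NADPH in 0.1 M KH2PO4 pH 7.4, sampled at 0, 2, 5, 15 and 30 min. Controls without NADPH, or buffer only, ran 0 and 30 min. Parent was quantified by HPLC-fluorescence as % of the 0 min level, n = 3. t1/2 = 0.693/k, with k from regression of ln % remaining versus time.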

[18] = Drug metabolism in human liver microsomes at 10 uM incubated for 60 mins in presence of NADPH by HPLC analysis; assay type: ADME, Microsome; details: 1 h
How it was run: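 Compound (10 µM) was incubated 0 or 60 min at 37 °C with pooled HLMs (1 mg/mL), with or without 1 mM NADPH, or in buffer only (0.1 M KH2PO4 pH 7.4). Reactions were stopped with ice-cold acetonitrile. Remaining parent was measured by HPLC-fluorescence relative to 0 min; mean ± SD, n = 3.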

[19] = Metabolic stability in human liver microsomes assessed as 7-phenyl-3H-pyrrolo[3,2-f]quinolin-9(6H)-one metabolite formation at 10 uM incubated for 60 mins in presence of NADPH by ESI-MS analysis; assay type: ADME, Microsome; details: 1 h; how it was run: as §4

- GI50 (A-375 [2]): 15.5 nM
- GI50 (HT-29): 1.1 nM
- GI50 (B16-BL6 [12]): 10 nM
SMILES: CCn1ccc2c3c(=O)cc(-c4ccccc4F)[nH]c3ccc21
- Activity (HeLa [1]): Active
- GI50 (A2058): 4.8 nM
- GI50 [3]: 1.1 nM
- Activity (A-375 [4]): Active
- Activity (A-375 [5]): Active
- Activity (HeLa [6]): 44%
- Activity (HeLa [7]): Dose-dependent effect
- inhibition (HeLa [8]): Active
- Activity (HeLa [9]): Tde
- Activity (HeLa [10]): Active
- Activity (HeLa [11]): Active
- inhibition in vivo at 7.5 mg/kg (B16-BL6 [13]): 60%
- inhibition in vivo at 3 mg/kg (B16-BL6 [14]): 28.6%

- GI50 (HT-29): 32 nM
- Retention_time [15]: 11.2 min
- Stability [16]: Stable
- remaining at 0.5 h [17]: < 70%
- Drug metabolism [18]: Metabolite_Detected
- Drug metabolism [19]: Metabolite_Detected
SMILES: CCn1ccc2c3c(=O)cc(-c4ccccc4)[nH]c3ccc21
- GI50 [3]: 4 nM
